Among the data in ChEMBL document CHEMBL1268890, “Binding of diarrheic shellfish poisoning toxins to okadaic acid binding proteins purified from the sponge Halichondria okadai” (Bioorg Med Chem, 2010) are EC50 and Activity values, retold here.

Activity calls are given as the source filed them. The calls are words filed in the database; no cut-off is given here.

A word on the EC50: it is the concentration needed to bring the measured effect to its halfway point.

Assay [1] relates to P388. The experiment in a line: Blockade of okadaic acid-induced cytotoxicity in mouse P388 cells after 2 days by WST-8 assay in presence of Halichondria okadai recombinant OABP 2.3. The assay is classed as functional, cell-based. The following applies: P388, 48 h. A digest of the protocol:
(§1)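 P388 cells kept in RPMI 1640 with FBS, penicillin and streptomycin. Cells exposed to 100 nM okadaic acid together with graded concentrations of recombinant OABP for 2 days. WST-8 then added for 4 h; relative viability read as absorbance at 450 nm; EC50 from dose-response.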
On the technique in general: Formazan colour is commonly taken as a measure of viable cells.

Assay [2] has as its system P388. The experiment in a line: Blockade of okadaic acid-induced cytotoxicity in mouse P388 cells after 2 days by WST-8 assay in presence of Halichondria okadai recombinant OABP 2.1. The assay is classed as functional, cell-based. The note with it: P388, 48 h. A digest of the protocol:
as §1

The next assay deals with BL21-DE3. The experiment in a line: Displacement of [24-3H]OA from Halichondria okadai recombinant OABP 2.1 expressed in Escherichia coli BL21 (DE3) cells.
The test system of assay [3] is P388. The experiment in a line: Blockade of mitomycin-induced cytotoxicity in mouse P388 cells after 2 days by WST-8 assay in presence of Halichondria okadai recombinant OABP 2.1. The assay is classed as functional, cell-based.
Assay [4] deals with T1, Okadaic acid binding protein 2.3 (Halichondria okadai) (UniProt B0M1D1).
T1 sequence (whole entry): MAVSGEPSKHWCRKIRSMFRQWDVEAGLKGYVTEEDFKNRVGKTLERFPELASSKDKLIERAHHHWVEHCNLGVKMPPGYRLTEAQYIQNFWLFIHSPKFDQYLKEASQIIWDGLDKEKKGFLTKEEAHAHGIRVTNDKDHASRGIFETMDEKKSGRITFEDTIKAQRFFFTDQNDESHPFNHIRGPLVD
Briefly: Displacement of [24-3H]OA from Halichondria okadai recombinant OABP 2.3 expressed in Escherichia coli BL21 (DE3) cells.

With `C=C1[C@@H](O)[C@@H]2O[C@]3(CC[C@H](/C=C/[C@@H](C)[C@@H]4CC(C)=C[C@@]5(O[C@H](C[C@@](C)(O)C(=O)O)CC[C@H]5O)O4)O3)CC[C@H]2O[C@@H]1[C@@H](O)C[C@H](C)[C@H]1O[C@@]2(CCCCO2)CC[C@H]1C` [OKADAIC ACID], the EC50 with P388 [1] is 87 nM; with P388 [2] it was 92 nM. Moreover, the Activity result (with BL21-DE3; in assay [4]) was “Dose-dependent effect” each time. Further, the outcome in the assay on P388 [3] was inactive.
For the compound `C=C1[C@@H](O)[C@@H]2O[C@]3(CC[C@H](/C=C/[C@@H](C)[C@@H]4CC(C)=C[C@@]5(O[C@H](C[C@@](C)(O)C(=O)O)CC[C@H]5O)O4)O3)CC[C@H]2O[C@@H]1[C@@H](O)C[C@H](C)[C@H]1O[C@@]2(CC[C@H]1C)OCCC[C@H]2C`, the Activity entry (in the assay on BL21-DE3; in assay [4]) was “Dose-dependent effect” in each case.
